Screening results from PubChem BioAssay.
A selection: hits, their analogues and other compounds. The true share with any hit is near 2.1%.
Runt-SMMHC FRET – inhibitors of human RUNX1 Runt domain binding to CBFb-SMMHC. Q01196+Q13951. Cerulean-Runt/Venus-CBFb-SMMHC FRET ratio 530/480, 1 h. inhibition, % at 20 µM. actives 0.74% (n = 220,000). AID 1434;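 active = mean inhibition across duplicate retests at 20 µM reaching about 50%, limit read from the data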;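 also: 0% = DMSO wells and 100% = wells with excess untagged CBFb-SMMHC; inhibitors lower the FRET ratio by blocking Runt binding to CBFb-SMMHC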
RanGTP-Imp inh – disruptors of Ran-importin-beta complex formation – biochemical, FRET, CFP-Ran, YFP-importin-beta, homogeneous, primary screen | cell-free CFP-Ran/YFP-importin-beta FRET ratio | inhibition, % (concentration not given with the values) | actives 1.1% (n = 300,000) | AID 2216;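 active = more than half of the replicate wells show a fall in the fluorescence ratio signal beyond about 16%, limit read from the data, passing the limit was not always enough; inconclusive = exactly half of the replicate wells pass the set limit; inactive = fewer than half of replicates pass the limit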;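 also: 0% = DMSO wells and 100% = Ran loaded with GDP instead of GTP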
KLK7 zymogen act – proKLK7 (human) activation, primary screen; actives 0.9% (n = 370,000); AID 652039; activation, % at 7 µM; purified proKLK7, EDANS-DABCYL substrate fluorescence; 100% is mature enzyme control, 0% vehicle;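 active = activation above the mean of all tested compounds plus 3 SD, computed per campaign excluding outliers beyond control limits, cut at about 13% in these data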
Target sequence (P49862 whole entry, looked up): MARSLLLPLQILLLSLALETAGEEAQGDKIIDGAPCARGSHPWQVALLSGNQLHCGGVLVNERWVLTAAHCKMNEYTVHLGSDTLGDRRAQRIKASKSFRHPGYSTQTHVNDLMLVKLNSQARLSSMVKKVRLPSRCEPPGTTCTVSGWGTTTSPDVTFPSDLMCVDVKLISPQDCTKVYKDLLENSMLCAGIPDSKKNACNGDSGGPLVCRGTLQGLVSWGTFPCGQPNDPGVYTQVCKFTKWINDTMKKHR
MEX-5 binding – C. elegans MEX-5 TCR-2 RNA binding activity; Q9XUB2; MEX-5/FITC-TCR2 RNA binding, fluorescence polarization; stronger effect = lower value; activity score (negative = inhibition of binding), % at 10 µM; actives 0.38% (n = 300,000);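 active = inhibition past about -25% in most replicates, and total fluorescence under double the plate's negative control median, limit read from the data; inconclusive = replicates evenly split on the limit, or fluorescence at least double controls; inactive = too little inhibition in most replicates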;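 also: 0% = DMSO and -100% = 5 µM competing unlabeled TCR2 RNA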
Runt-CBFb FRET – Runt domain-CBFb interaction inhibition; Q01196+Q13951; actives 0.46% (n = 220,000); inhibition, % at 20 µM; Cerulean-Runt/Venus-CBFb FRET ratio 530/480, 1 h; AID 1496;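 active = inhibition over about 50% at 20 µM in the single-dose screen, limit read from the data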;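 also: 0% = DMSO wells and 100% = excess unlabeled CBFb competitor control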
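Reagent – Venus-CBFb binding partner, 100 nM · Assay system – Cerulean-tagged RUNX1 Runt domain (FRET donor) fusion protein · Input – 100 nM per protein · Incubation – two 1 h room-temperature incubations shielded from light · Measured by – FRET fluorescence · Medium – Tris buffer pH 7.5 with salts and BSA · Benchmarks – unlabeled CBFb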
The depositor's hits bear a star; ? = inconclusive; · = not tested or not shown.

SMILES | Runt-SMMHC FRET | RanGTP-Imp inh | KLK7 zymogen act | MEX-5 binding | Runt-CBFb FRET
CC(C)CC(NC(=O)C(NC(=O)C1CCC(=O)N1C(=O)OCc1ccccc1)C(C)C)C(=O)N1CCCC1C(N)=O (configuration not stated) | · | 4 | 0 | -2 | ·
Cc1ccnc2nc(C(=O)OCC(=O)N(C)C3CCCCC3)nn12 | · | · | 0 | · | ·
CCOc1ccc(S(=O)(=O)N2CCC(C(=O)Nc3cc(S(C)(=O)=O)ccc3Cl)CC2)cc1 | · | · | 0 | · | ·
CC(C)C(=O)N[C@@H]1c2ccccc2CC[C@@H]1OCc1ccccc1 | · | · | 0 | · | ·
CCCn1nc(NC(=O)C2CCCO2)c2cc3ccc(C)cc3nc21 (configuration not stated) | 29 | 21* | 5 | 1 | 18
OCCCc1nc2n(n1)C(c1ccccc1Cl)C=C(c1cccs1)N2 (configuration not stated) | 78* | 34* | · | -15 | 19
COc1cc2cc(CN(Cc3nnnn3Cc3ccco3)C3CCCCC3)c(=O)[nH]c2cc1OC | 41 | -90 | 13* | -10 | -103
Cc1ccc2c(c1)CC1(CN2C)C(=O)OC2(CCCCC2)OC1=O | -30 | 26* | 0 | -2 | -4
O=C1Cn2c(nc3ccccc32)-c2ccccc2N1 | 0 | 11 | -15 | -3 | 0
COc1ccc(Cn2nnnc2CN(Cc2cc3ccc(C)cc3[nH]c2=O)C2CCCC2)cc1 | -1 | 5 | 15* | -1 | -2
O=C(c1nc2ccc(Cl)cn2c1CN1CCC[C@H]1CO)N1CCCCCCC1 | · | 22* | 0 | -23 | ·
COc1ccccc1NC(=O)Nc1nnc([C@@H]2C[C@H](O)[C@@H](CO)O2)s1 | · | · | 0 | · | ·
O=C1NC(c2ccccn2)Nc2sc3c(c21)CCC3 (configuration not stated) | -3 | -2 | -5 | -12 | 6
COc1cccc(/C=N/Nc2snc(SC)c2C#N)c1 | -1 | · | 0 | · | 6
CC(C)N1CCC2(CC1)C(C#N)=C(N)NC(S)=C2C#N | 64* | -5 | · | 3 | 29
CC1=NC(C)(C)CC2CCC(O)C12 (configuration not stated) | · | · | 0 | · | ·
CC1=C(C(=O)N(C)C)CC(CC(=O)NCCCCc2ccccc2)C(=O)N1CCCN1CCCC1=O (configuration not stated) | · | · | 0 | · | ·
O=C1CCCCCC(=O)[C@H](O)C[C@H](c2ccccc2)O1 | · | · | 0 | · | ·
Cc1ccc(-c2cc(C(F)(F)F)c(C#N)c(=O)[nH]2)cc1 | -85 | 2 | 8 | 0 | 3
CCOP(=O)(c1ccc(N(C)C)cc1)C(O)c1ccccc1 (configuration not stated) | -4 | 8 | 0 | 2 | -2
O=C(O)/C=C/c1ccc(S(=O)(=O)Nc2ccc3[nH]c(=O)[nH]c3c2)cc1 | · | 27* | -4 | -11 | ·
CCOC(=O)c1c(NC(=O)CSc2ncccn2)sc2c1CCN(Cc1ccccc1)C2 | 151* | 135* | 1 | 6 | 106*
CC(=O)N(C(C)=O)c1ncn(C)c1S(=O)(=O)Nc1ccccc1 | · | · | 0 | · | ·
Oc1ccc2ccccc2c1CN1CCOCC1 | 4 | 4 | -2 | -1 | 18
CC(c1nc2ccccc2c(=O)[nH]1)N(C)c1ccc2ccccc2c1 (configuration not stated) | 3 | 96* | 0 | 3 | 2
SMILES | Runt-SMMHC FRET | RanGTP-Imp inh | KLK7 zymogen act | MEX-5 binding | Runt-CBFb FRET
Cc1cc(Br)ccc1NC(=O)CN(C)C(=O)c1cc(S(=O)(=O)N(C)C)ccc1N1CCCC1 | · | -1 | 0 | 1 | ·
N#CC1=C(N)Oc2cc(N)ccc2C1c1cccc(Br)c1 (configuration not stated) | · | 55* | 1 | -3 | ·
O=C(Cn1cncn1)c1ccccc1 | -2 | 3 | 1 | -3 | 3
CCOCCCn1c(=NC(C)=O)c(C#N)cc2c(=O)n3cccc(C)c3nc21 | 88* | 123* | 12 | -5 | 59*
CCOC(=O)C1=CCC(c2ccc(CC)cc2)N(S(=O)(=O)c2ccc(C)cc2)C1 (configuration not stated) | · | · | 1 | · | ·
CSc1nnc(N2C(=O)C(O)=C(C(=O)c3ccco3)C2c2ccc(F)cc2)s1 (configuration not stated) | · | -4 | 0 | -22 | ·
O=[N+]([O-])c1ccc(S(=O)(=O)NN=Cc2ccc(Cl)c(Cl)c2)cc1 | · | · | 1 | · | ·
CC1=CC(c2ccc(Cl)cc2)n2nc(NC(=O)CCC(=O)O)nc2N1 (configuration not stated) | 54* | 1 | 10 | -2 | 29
O=C(CCC(C(=O)c1ccccc1)c1ccccc1)c1ccccc1 (configuration not stated) | · | · | 0 | · | ·
COc1ccc(C(=O)Nc2ccc(S(=O)(=O)Nc3nccc(C)n3)cc2)cc1 | · | -1 | 0 | 0 | ·
CCN(CC)C(=O)Cn1cc(S(=O)(=O)CC(=O)Nc2ccc3c(c2)OCCO3)c2ccccc21 | 3 | 7 | 0 | 2 | -1
Cc1nc2cc(N)ccc2n1C1CCCCC1 | 4 | -1 | 0 | -39* | 8
NC(=S)Cc1nc(-c2ccccc2)cs1 | -4 | 30* | -1 | 3 | 0
O=C(NNC(=S)NC(=O)c1ccccc1[N+](=O)[O-])c1ccc(Cl)cc1Cl | 3 | ? | 0 | -9 | 6
Cc1ccc2nc(N3CCN(C(=O)CCCC(=O)O)CC3)nc(-c3ccccc3)c2c1 | · | 17* | 3 | 1 | ·
O=C(O)CN1C(=O)/C(=C\c2ccc(OC(=O)c3ccco3)cc2)SC1=S | · | -1 | 1 | 9 | ·
CCOC(=O)N1CCN(C(=O)C[C@H]2C[C@@]3(C(=O)OC)C(=C[C@H](COCc4ccccc4)O[C@@H]3C)N(Cc3ccc(Cl)cc3Cl)C2=O)CC1 | · | · | 1 | · | ·
Cc1ccc(C2C3=C(CC(C)(C)CC3=O)Nc3[nH]c(=S)[nH]c(=O)c32)cc1 (configuration not stated) | 71* | · | 3 | -1 | 18
CC[n+]1c(/C=C/c2ccc(N(C)C)cc2)ccc2ccccc21 | 18 | -3 | 0 | -27* | -1
CCN(CC)S(=O)(=O)c1cccc(C(=O)/C=C2/N(C)c3ccccc3C2(C)C)c1 | 12 | 27* | 0 | 2 | 9
CCC(CO)[n+]1c(C)cc(/C=C2\Sc3ccccc3N2Cc2ccccc2)cc1C (configuration not stated) | 64* | · | 1 | · | 43
COc1cc(C(CCN2CCCC2)c2c(OC)cc(OC)c3c(-c4ccccc4)cc(=O)oc23)cc(OC)c1OC (configuration not stated) | 0 | -2 | 0 | -48* | 3
O=C(Nc1ccc(S(=O)(=O)Nc2nccs2)cc1)c1ccc(N2C(=O)c3ccccc3C2=O)cc1 | -75 | 2 | 0 | -29* | -52
O=C(Nc1nc(-c2cccnc2)cs1)c1ccccc1[N+](=O)[O-] | -1 | 18* | 0 | 1 | 2
Cc1cn([C@H]2C[C@H](O)[C@@H](/C=C/C(=O)NCCc3ccc4ccccc4c3)O2)c(=O)[nH]c1=O | · | · | 0 | · | ·
CCCCn1c(NC(=O)c2ccccc2Cl)c(C#N)c2nc3ccccc3nc21 | 60* | -5 | -3 | · | 84*
